Results published in ChEMBL document CHEMBL1135936, “6-[2-(Phosphonomethoxy)alkoxy]pyrimidines with antiviral activity” (J Med Chem, 2002).
≈ marks a conversion by molar mass, not a printed value.

What was measured:
E6SM [1] = assay: Inhibition of Herpes simplex virus-1, KOS strain induced cytopathicity in E6SM cell line; format: functional, cell-based; settings: Homo sapiens
Outline: (§1)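 Inhibition of virus-induced cytopathicity in confluent cell cultures in 96-well plates inoculated with 100 CCID50 of virus; 1 CCID50 is the virus dose infecting 50% of cultures. EC50 is based on reduction of cytopathicity.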

L929 [2] = assay: (§2) In vitro cytotoxicity against murine L929 cells; format: functional, Mus musculus; parameters: concentration or dose not given beside the values
Outline: (§3)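 Cells were grown for 72 h at a constant compound concentration of 10 µM, then counted. Growth inhibition is given relative to cell counts in control cultures grown in medium without compound. Lines: mouse L1210 and L929, human HeLaS3 and CCRF-CEM.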

E6SM [3] = assay: Inhibition of Herpes simplex virus-2 (G strain) induced cytopathicity in E6SM cell line; format: functional, cell-based; settings: Homo sapiens; outline: as §1
HeLa [4] = assay: (§4) In vitro cytotoxicity against human cervix carcinoma HeLa S3 cells; format: functional; parameters: concentration or dose not given beside the values; outline: as §3
CCRF-CEM [5] = assay: (§5) In vitro cytotoxicity against CCRF-CEM T lymphoblastoid cells; format: functional, Homo sapiens; parameters: concentration or dose not given beside the values; outline: as §3
HEL [6] = assay: Inhibition of Varicella-Zoster virus (VZV) OKA strain induced cytopathicity in HEL cell line; format: functional, cell-based; settings: Homo sapiens; outline: as §1
Human alphaherpesvirus 3 = assay: Inhibition of Thymidine kinase deficient (TK-) Varicella-Zoster virus (VZV) 07/1 strain induced cytopathicity n HEL cell line; format: functional, organism-based; settings: Human alphaherpesvirus 3, tk-07, HEL; outline: as §1
E6SM [7] = assay: Inhibition of thymidine kinase deficient Herpes simplex virus-1 VMW 1837 strain induced cytopathicity in E6SM cell line; format: functional, cell-based; settings: Homo sapiens; outline: as §1
L1210 [8] = assay: (§6) In vitro cytotoxicity against L1210 mouse leukemia cells; format: functional; parameters: concentration or dose not given beside the values; outline: as §3
HEL [9] = assay: Inhibition of Varicella-Zoster virus (VZV) YS strain induced cytopathicity in HEL cell line; format: functional, cell-based; settings: Homo sapiens; outline: as §1
CCRF-CEM [10] = assay: Inhibition of Human immunodeficiency virus (HIV)-2 ROD strain induced cytopathicity in CEM cell line; format: functional, cell-based
Outline: (§7)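 CEM cells were infected with 100 CCID50 per mL of HIV-1 (IIIB) or HIV-2 (ROD). Cells were seeded into wells containing dilutions of compound and incubated 4 days at 37 °C. CEM giant cell formation was then examined microscopically.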

CCRF-CEM [11] = assay: Inhibition of Human immunodeficiency virus (HIV) -1 III B strain induced cytopathicity in CEM cell line; format: functional, cell-based; outline: as §7
[12] = system: Moloney murine sarcoma virus; assay: Inhibition of moloney sarcoma virus (MSV) induced cytopathicity in C3H/3T3 embryo fibroblast cells; format: functional, organism-based
Outline: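 C3H/3T3 murine embryo fibroblasts were seeded in 48-well plates and infected 24 h later with 80 focus-forming units of MSV. MSV stock was prepared from tumours in NMRI mice. Virus adsorbed for 10-120 min at 37 °C, then fresh medium with compound dilutions was added. Transformation was examined microscopically after 6 days.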

HEL [13] = assay: Inhibition of Thymidine kinase deficient (TK-) Varicella-Zoster virus (VZV) YS/R strain induced cytopathicity in HEL cell line; format: functional, cell-based; settings: Homo sapiens; outline: as §1
L929 [14] = assay: as §2; format: functional, Mus musculus; outline: as §3
L1210 [15] = assay: as §6; format: functional; outline: as §3
HeLa [16] = assay: as §4; format: functional; outline: as §3
CCRF-CEM [17] = assay: as §5; format: functional, Homo sapiens; outline: as §3

| SMILES | EC50 (E6SM [1]) | Control (L929 [2]) | EC50 (E6SM [3]) | Control (HeLa [4]) | Control (CCRF-CEM [5]) | EC50 (HEL [6]) | EC50 (Human alphaherpesvirus 3) | EC50 (E6SM [7]) | Control (L1210 [8]) | EC50 (HEL [9]) | EC50 (CCRF-CEM [10]) | EC50 (CCRF-CEM [11]) | EC50 [12] | EC50 (HEL [13]) | Control (L929 [14]) | Control (L1210 [15]) | Control (HeLa [16]) | Control (CCRF-CEM [17]) |
| --- | --- | --- | --- | --- | --- | --- | --- | --- | --- | --- | --- | --- | --- | --- | --- | --- | --- | --- |
| Nc1cc(=O)n(CCOCP(=O)(O)O)c(N)n1 | 240 µg/mL (≈ 908 µM) | 96% | > 400 µg/mL | 93% | 95% | 32 µg/mL (≈ 121 µM) | > 50 µg/mL | > 400 µg/mL | 76% | > 50 µg/mL | 25 µg/mL (≈ 94.6 µM) | 80 µg/mL (≈ 303 µM) | 2.92 µg/mL (≈ 11.1 µM) | > 50 µg/mL |  |  |  |  |
| Nc1nc(NC2CC2)cc(OCCOCP(=O)(O)O)n1 | 240 µg/mL (≈ 789 µM) |  | > 80 µg/mL |  |  | > 20 µg/mL | > 50 µg/mL | 240 µg/mL (≈ 789 µM) |  | > 50 µg/mL | > 100 µg/mL | > 100 µg/mL | > 40 µg/mL | > 50 µg/mL | 93% | 71% | 88% | 87% |
| Nc1ncnc2c1ncn2CCOCP(=O)(O)O [ADEFOVIR] | 7 µg/mL (≈ 25.6 µM) |  | 7 µg/mL (≈ 25.6 µM) |  |  | 10 µg/mL (≈ 36.6 µM) | 10 µg/mL (≈ 36.6 µM) | 7 µg/mL (≈ 25.6 µM) |  | 10 µg/mL (≈ 36.6 µM) | 2.5 µg/mL (≈ 9.15 µM) | 1.8 µg/mL (≈ 6.59 µM) | 0.25 µg/mL (≈ 0.915 µM) | 10 µg/mL (≈ 36.6 µM) |  |  |  |  |
| CN(C)c1cc(=O)n(CCOCP(=O)(O)O)c(N)n1 | > 80 µg/mL | 99% | > 80 µg/mL | 92% | 98% | > 50 µg/mL | > 50 µg/mL | > 80 µg/mL | 90% | > 50 µg/mL | > 100 µg/mL | > 100 µg/mL | 105 µg/mL (≈ 359 µM) | > 50 µg/mL |  |  |  |  |
| Nc1nc(OCCOCP(=O)(O)O)cc(OCCOCP(=O)(O)O)n1 | 240 µg/mL (≈ 595 µM) | 56% | > 400 µg/mL | 72% | 109% | 50 µg/mL (≈ 124 µM) | > 50 µg/mL | 240 µg/mL (≈ 595 µM) | 77% | > 50 µg/mL | 80 µg/mL (≈ 198 µM) | 57 µg/mL (≈ 141 µM) | 43 µg/mL (≈ 107 µM) | > 50 µg/mL |  |  |  |  |
| CN(C)c1cc(OCCOCP(=O)(O)O)nc(N)n1 | > 400 µg/mL | 104% | > 400 µg/mL | 89% | 104% | > 50 µg/mL | > 50 µg/mL | > 400 µg/mL | 88% | > 50 µg/mL | > 100 µg/mL | > 100 µg/mL | 133 µg/mL (≈ 455 µM) | > 50 µg/mL |  |  |  |  |
| Nc1nc(OCCOCP(=O)(O)O)cc(=O)n1CCOCP(=O)(O)O | > 400 µg/mL |  | > 400 µg/mL | 72% |  | > 50 µg/mL | > 50 µg/mL | > 400 µg/mL |  | > 50 µg/mL | > 100 µg/mL | > 100 µg/mL | 107 µg/mL (≈ 265 µM) | > 50 µg/mL | 77% | 80% |  | 101% |
| Nc1cc(O)nc(SCCOCP(=O)(O)O)n1 | 240 µg/mL (≈ 853 µM) |  | > 400 µg/mL |  |  | > 50 µg/mL | > 50 µg/mL | > 400 µg/mL |  | > 50 µg/mL | > 100 µg/mL | > 100 µg/mL | 72 µg/mL (≈ 256 µM) | > 50 µg/mL |  |  |  |  |
| CSc1nc(N)cc(OCCOCP(=O)(O)O)n1 | > 80 µg/mL | 92% | > 80 µg/mL | 79% | 87% | > 50 µg/mL | > 50 µg/mL | > 80 µg/mL | 96% | > 50 µg/mL | 33 µg/mL (≈ 112 µM) | 51 µg/mL (≈ 173 µM) | > 40 µg/mL | > 50 µg/mL |  |  |  |  |
| Nc1cc(O)ncn1 | > 400 µg/mL |  | > 400 µg/mL |  |  | > 50 µg/mL | > 50 µg/mL | > 400 µg/mL |  | > 50 µg/mL | > 100 µg/mL | > 100 µg/mL |  | > 50 µg/mL |  |  |  |  |
| CC(C)OP(=O)(COCCOc1cc(N)ncn1)OC(C)C | > 400 µg/mL |  | > 400 µg/mL |  |  | > 50 µg/mL | > 50 µg/mL | > 400 µg/mL |  | > 50 µg/mL | > 20 µg/mL | > 20 µg/mL |  | > 50 µg/mL |  |  |  |  |
| CN(C)c1cc(O)nc(N)n1 | > 400 µg/mL |  | > 400 µg/mL |  |  | > 50 µg/mL | > 50 µg/mL | > 400 µg/mL |  | > 50 µg/mL | > 100 µg/mL | > 100 µg/mL | 132 µg/mL (≈ 856 µM) | > 50 µg/mL |  |  |  |  |
